Active and inactive are the calls of the source. The rule behind the calls is not given here.
Tests used:
[1] = target: Mitogen-activated protein kinase kinase kinase 14 (Homo sapiens, UniProt Q99558); experiment: Inhibition of recombinant N-terminal GST-fused human NIK (319 to 947 residues) expressed in baculovirus expression system incubated for 120 mins in presence of ATP by ADP-glo based luminescence assay
Summary of the method: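 ADP-Glo luminescence assay with recombinant human MAP3K14. Buffer: Tris pH 7.5, 2 mM DTT, 2 mM MgCl₂, 100 µM Na₃VO₄, 0.02 mg/mL BSA, 5% DMSO; ATP 10 µM. Reaction 120 min at room temperature; ADP-Glo reagent 40 min, then detection reagent 40 min. Mean ± SD from two independent experiments.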

[2] = target: Aurora kinase B (Homo sapiens, UniProt Q96GD4); experiment: Inhibition of human Aurora B using [H-LRRASLG] as substrate in presence of [gamma33P]ATP by hotspot assay
Chain of Aurora kinase B (Q96GD4 whole entry): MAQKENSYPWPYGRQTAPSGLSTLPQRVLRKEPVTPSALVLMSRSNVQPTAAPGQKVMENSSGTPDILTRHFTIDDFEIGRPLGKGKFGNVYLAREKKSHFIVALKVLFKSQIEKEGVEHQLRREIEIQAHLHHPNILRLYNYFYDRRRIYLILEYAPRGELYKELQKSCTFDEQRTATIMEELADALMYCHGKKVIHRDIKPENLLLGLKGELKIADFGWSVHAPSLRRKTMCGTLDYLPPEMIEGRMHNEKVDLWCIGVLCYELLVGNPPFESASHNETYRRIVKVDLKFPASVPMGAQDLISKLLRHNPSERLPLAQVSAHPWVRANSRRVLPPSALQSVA

[3] = target: T1, Tyrosine-protein kinase JAK3 (Homo sapiens, UniProt P52333); experiment: Inhibition of human JAK3 using [GGEEEEYFELVKKKK] as substrate in presence of [gamma33P]ATP by hotspot assay
T1 sequence (P52333 whole entry): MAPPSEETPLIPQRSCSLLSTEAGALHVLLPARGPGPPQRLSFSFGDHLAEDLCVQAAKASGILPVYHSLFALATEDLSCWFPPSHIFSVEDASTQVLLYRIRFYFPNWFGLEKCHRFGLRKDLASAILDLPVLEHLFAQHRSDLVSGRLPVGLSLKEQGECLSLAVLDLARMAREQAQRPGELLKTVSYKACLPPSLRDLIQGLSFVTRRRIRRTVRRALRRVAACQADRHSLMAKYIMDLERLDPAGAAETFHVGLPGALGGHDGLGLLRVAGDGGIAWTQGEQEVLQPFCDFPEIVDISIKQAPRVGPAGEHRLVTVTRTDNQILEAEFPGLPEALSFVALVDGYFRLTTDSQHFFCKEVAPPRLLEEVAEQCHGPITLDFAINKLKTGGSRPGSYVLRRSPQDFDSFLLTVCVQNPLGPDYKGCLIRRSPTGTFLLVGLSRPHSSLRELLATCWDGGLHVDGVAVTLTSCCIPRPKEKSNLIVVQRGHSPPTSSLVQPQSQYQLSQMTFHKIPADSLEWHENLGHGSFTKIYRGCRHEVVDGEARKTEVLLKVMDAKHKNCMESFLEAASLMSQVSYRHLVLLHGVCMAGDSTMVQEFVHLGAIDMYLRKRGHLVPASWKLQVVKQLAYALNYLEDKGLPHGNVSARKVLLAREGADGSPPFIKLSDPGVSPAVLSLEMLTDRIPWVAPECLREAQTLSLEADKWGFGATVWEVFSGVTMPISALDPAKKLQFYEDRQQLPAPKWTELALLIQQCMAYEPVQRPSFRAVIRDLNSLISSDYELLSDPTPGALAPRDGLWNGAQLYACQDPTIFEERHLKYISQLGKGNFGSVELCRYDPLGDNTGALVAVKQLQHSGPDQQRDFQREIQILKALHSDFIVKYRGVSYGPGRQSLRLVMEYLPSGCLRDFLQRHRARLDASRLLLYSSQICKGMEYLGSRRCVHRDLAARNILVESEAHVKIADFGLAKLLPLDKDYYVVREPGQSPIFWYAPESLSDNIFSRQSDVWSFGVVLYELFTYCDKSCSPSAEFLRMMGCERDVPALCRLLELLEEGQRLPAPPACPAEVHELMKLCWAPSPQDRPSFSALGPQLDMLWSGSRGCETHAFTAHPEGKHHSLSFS

[4] = tested on: T-cell; experiment: Antiinflammatory activity in mouse T cells assessed as inhibition of conA-induced induced T cell proliferation at 2 uM incubated for 48 hrs by CCK8 assay relative to control; assay type: functional
[5] = species on record: Homo sapiens; experiment: Selectivity ratio of IC50 for human Aurora B to IC50 for human NIK
[6] = species on record: Homo sapiens; experiment: Selectivity ratio of IC50 for human TRKC to IC50 for human NIK
[7] = AUC (0 to infinity) in Sprague-Dawley rat at 1 mg/kg, iv administered as single bolus dose by LC-MS/MS analysis; assay type: ADME, organism-based; set-up: dose 1 mg/kg, time infinity, route intravenous; conditions: in vivo
Summary of the method: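 Single IV bolus in SD rats, 3 per group, in DMSO:PEG200:saline 20:20:60 (v/v/v), 0.2 mg/mL. Plasma protein-precipitated with ACN containing internal standards, then quantified by LC-MS/MS. AUC0-∞ from concentration-time profiles by linear trapezoidal rule, noncompartmental analysis. Mean ± SD of three rats.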

[8] = Initial plasma concentration in Sprague-Dawley rat at 1 mg/kg, iv administered as single bolus dose by LC-MS/MS analysis; assay type: ADME, organism-based
[9] = Volume of distribution in Sprague-Dawley rat at 1 mg/kg, iv administered as single bolus dose by LC-MS/MS analysis; assay type: ADME, organism-based; conditions: in vivo
Summary of the method: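 SD rats, 3 per group. Single IV bolus at 1 mg/kg in DMSO:PEG200:saline 20:20:60 (0.2 mg/mL), or oral gavage at 10 mg/kg as suspension in 0.5% CMC-Na/0.2% Tween 80 (1 mg/mL). Plasma protein-precipitated with acetonitrile containing internal standards, then quantified by LC-MS/MS. Parameters derived by noncompartmental analysis. Mean ± SD.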

[10] = Clearance in Sprague-Dawley rat at 1 mg/kg, iv administered as single bolus dose by LC-MS/MS analysis; assay type: ADME, organism-based; conditions: in vivo
[11] = tested on: J774; experiment: Antiinflammatory activity in mouse J774 cells assessed as reduction in LPS-induced IL23 mRNA level by SYBR green dye-based quantitative PCR analysis; assay type: functional, cell-based
Summary of the method: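 LPS-stimulated J774 macrophages; mRNA quantified by qPCR using 4 µL cDNA plus 16 µL master mix per reaction. Mean ± SD of three biological replicates; significance by two-tailed Student's t-test against the model group.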

[12] = tested on: Mus musculus; experiment: Protection against IMQ-induced dermatitis in C57 mouse model of psoriasis assessed as reduction in invasive erythema at 60 to 120 mg/kg, ig administered once daily starting from day 3 post IMQ-challenge and measured 2 days post-last dose of IMQ; assay type: functional, organism-based
Summary of the method: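 C57 mice given 5% imiquimod cream on the back once daily for 7 days; intragastric dosing 60 or 120 mg/kg once daily from day 3 to end, n = 6 per group. Dorsal skin phenotype assessed by imaging.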

[13] = target: Mitogen-activated protein kinase kinase kinase 14 (Mus musculus) (UniProt Q9WUL6); experiment: In vivo inhibition of NIK in C57 mouse model of IMQ-induced psoriasis assessed as reduction in NF-kappaB signalling in back skin by measuring decrease in mRNA IL-6 level at 60 to 120 mg/kg, po administered starting from day 3 post IMQ-challenge and measured 2 days post-last dose of IMQ by qPCR analysis; assay type: functional, organism-based
Chain of Mitogen-activated protein kinase kinase kinase 14 (Mus musculus) (Q9WUL6 whole entry): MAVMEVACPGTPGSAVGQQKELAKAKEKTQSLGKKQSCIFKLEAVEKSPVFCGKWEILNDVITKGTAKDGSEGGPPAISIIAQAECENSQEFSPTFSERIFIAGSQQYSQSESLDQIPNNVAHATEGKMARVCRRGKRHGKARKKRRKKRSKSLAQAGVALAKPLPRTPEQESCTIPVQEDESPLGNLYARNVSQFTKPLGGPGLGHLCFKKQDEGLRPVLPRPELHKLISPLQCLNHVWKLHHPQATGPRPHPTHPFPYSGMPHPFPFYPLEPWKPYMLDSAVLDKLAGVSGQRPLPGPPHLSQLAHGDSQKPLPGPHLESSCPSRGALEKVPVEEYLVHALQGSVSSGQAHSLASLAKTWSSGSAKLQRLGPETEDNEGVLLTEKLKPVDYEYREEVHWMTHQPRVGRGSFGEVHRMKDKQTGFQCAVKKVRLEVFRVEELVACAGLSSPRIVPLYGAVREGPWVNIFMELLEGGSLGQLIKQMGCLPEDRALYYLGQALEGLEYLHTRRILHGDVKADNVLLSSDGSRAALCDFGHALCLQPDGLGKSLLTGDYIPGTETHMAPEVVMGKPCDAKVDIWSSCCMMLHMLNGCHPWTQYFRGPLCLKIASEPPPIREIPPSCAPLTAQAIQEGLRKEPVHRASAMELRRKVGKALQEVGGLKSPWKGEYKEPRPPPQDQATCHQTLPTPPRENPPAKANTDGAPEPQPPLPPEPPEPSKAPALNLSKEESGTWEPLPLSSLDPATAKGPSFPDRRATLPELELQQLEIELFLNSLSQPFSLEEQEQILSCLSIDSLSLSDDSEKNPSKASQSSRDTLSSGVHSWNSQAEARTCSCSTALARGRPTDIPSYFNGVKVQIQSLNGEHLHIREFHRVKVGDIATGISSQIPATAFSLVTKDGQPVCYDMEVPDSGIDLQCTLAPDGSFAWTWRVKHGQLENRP
Summary of the method: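 IMQ psoriasis model: 5% imiquimod cream applied to C57 mouse back skin once daily for seven days; oral dosing 60 or 120 mg/kg once daily from day 3, n = 6 per group. Back-skin mRNA measured by qPCR.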

Chain of Mitogen-activated protein kinase kinase kinase 14 (Q99558 whole entry, the tested form may be a part): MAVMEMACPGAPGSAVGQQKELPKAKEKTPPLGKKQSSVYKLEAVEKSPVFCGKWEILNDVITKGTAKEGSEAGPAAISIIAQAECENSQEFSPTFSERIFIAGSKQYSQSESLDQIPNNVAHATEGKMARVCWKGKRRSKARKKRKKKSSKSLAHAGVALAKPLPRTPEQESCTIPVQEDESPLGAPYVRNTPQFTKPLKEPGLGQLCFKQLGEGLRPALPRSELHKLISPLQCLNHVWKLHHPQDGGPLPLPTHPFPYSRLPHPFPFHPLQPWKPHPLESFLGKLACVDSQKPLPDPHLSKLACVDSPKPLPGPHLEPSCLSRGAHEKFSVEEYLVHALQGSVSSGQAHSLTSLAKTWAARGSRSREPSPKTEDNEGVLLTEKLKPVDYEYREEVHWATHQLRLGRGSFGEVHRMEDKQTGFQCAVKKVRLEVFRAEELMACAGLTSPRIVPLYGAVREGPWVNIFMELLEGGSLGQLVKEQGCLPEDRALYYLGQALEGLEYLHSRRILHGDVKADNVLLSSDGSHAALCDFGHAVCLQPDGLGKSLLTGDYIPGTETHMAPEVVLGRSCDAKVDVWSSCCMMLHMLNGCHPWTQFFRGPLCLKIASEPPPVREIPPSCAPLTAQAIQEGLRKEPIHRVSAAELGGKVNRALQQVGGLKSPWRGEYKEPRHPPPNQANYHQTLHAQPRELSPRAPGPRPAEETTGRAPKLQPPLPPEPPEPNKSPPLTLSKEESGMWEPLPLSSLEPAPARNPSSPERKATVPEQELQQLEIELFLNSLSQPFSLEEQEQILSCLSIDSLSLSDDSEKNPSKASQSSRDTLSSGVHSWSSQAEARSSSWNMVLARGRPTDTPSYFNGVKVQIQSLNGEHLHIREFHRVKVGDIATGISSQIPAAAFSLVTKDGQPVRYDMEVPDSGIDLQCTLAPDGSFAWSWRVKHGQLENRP

**Q.** For `CC(O)(C#Cc1ccc(N2CCOCC2)c(Nc2ncnc3[nH]ccc23)c1)c1nccs1` (racemic), which IC50 [1] is on record?
**A.** Its IC50 is 9.87 nM.

**Q.** What about the IC50 [2] of the same compound?
**A.** The IC50 was 43.2 nM.

**Q.** What about the IC50 [3] of the same compound?
**A.** The IC50 was 892 nM.

**Q.** And the inhibition at 2 µM [4]?
**A.** The inhibition at 2 µM was 62.3%.

**Q.** What about the Ratio IC50 [5] of the same compound?
**A.** The Ratio IC50 was 4 to 20.

**Q.** And the Ratio IC50 [6]?
**A.** Its Ratio IC50 is 4 to 20.

**Q.** And the AUC(0-inf) [7]?
**A.** Its AUC(0-inf) is 419 ng·h/mL.

**Q.** What about the C0 [8] of the same compound?
**A.** Its C0 is 377 ng/mL.

**Q.** What about the Vd [9] of the same compound?
**A.** The Vd was 2.73 L/kg.

**Q.** What about the clearance [10] of the same compound?
**A.** The clearance was 40.3 mL/min/kg.

**Q.** And the Activity [11]?
**A.** Its Activity is “Active”.

**Q.** And the Activity [12]?
**A.** Its Activity is “Active”.

**Q.** And the inhibition [13]?
**A.** The inhibition was “Active”.
